Values joined by “and” are separate entries in the source; they are usually repeats but may differ in a detail not shown here. Equal entries are not always repeated. “Also recorded” adds a separate entry of the source. Structures can show the parent of a compound that is named as a salt. Where two headings read alike, the source gives them in different places.
How the values were obtained:
[1] = target: CYP2C19 (Homo sapiens, UniProt P33261); details: 10 μM, spectrofluorimetric substrates; ref Arthur, unpublished results; cited from earlier work
Sequence of CYP2C19 (P33261 whole entry): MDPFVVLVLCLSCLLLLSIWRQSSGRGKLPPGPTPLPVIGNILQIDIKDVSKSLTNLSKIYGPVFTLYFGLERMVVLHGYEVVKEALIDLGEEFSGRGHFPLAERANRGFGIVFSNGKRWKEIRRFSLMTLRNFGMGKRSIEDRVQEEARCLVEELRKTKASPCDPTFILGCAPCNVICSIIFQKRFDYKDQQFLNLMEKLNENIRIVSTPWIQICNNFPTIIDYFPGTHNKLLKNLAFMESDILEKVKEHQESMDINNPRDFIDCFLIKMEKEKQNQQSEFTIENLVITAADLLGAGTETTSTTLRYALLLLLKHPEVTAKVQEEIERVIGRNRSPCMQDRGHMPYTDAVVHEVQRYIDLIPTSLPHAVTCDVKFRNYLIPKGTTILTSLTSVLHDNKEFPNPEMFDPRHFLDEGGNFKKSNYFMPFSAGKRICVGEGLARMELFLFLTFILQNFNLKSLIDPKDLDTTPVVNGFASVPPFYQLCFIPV

[2] = 28-day and 22-week rat and 28-day dog studies; cited from earlier work
[3] = Pharmacokinetics of S2227 and M179 hydrochloride in mice; format: in vivo, male CD-1 mice; details: for AUC(0-t): male, CD-1, mouse, plasma, po
In short: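 Two groups of 28 male Crl:CD-1(ICR) mice were gavaged with a 1% methylcellulose suspension of either parent (30 mg/kg) or the equimolar secondary amine hydrochloride (20 mg/kg). Blood was taken by cardiac puncture from 4 mice/group/time point at about 15 and 30 min and 1, 2, 4, 8 and 24 h. Plasma levels of parent and metabolites gave Cmax and AUClast.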

[4] = system: bone marrow polychromatic erythrocytes; assay: In vivo micronucleus assay, bone marrow PCEs; design: species or system CD-1 mice; details: for Mortality: dose range finding
In short: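 Crl:CD-1(ICR) mice were gavaged for three consecutive days in 1% methylcellulose at 10 mL/kg. Dose-range phases used 3/sex/group: parent at 500–2000 mg/kg, amine salt at 125–2000 mg/kg/day. Definitive phases used 6/sex (parent) or 5/sex (amine), with MMS 40 mg/kg/day as positive control. Micronuclei were scored in 2000 bone marrow PCEs per animal, and the PCE/total erythrocyte ratio was used for cytotoxicity.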

[5] = Pharmacokinetics after single iv or oral S2227 in dogs; format: in vivo, beagle dogs; details: for AUC0-last ratio M179/S2227 / AUC0-last/dose: Dog (M); for AUC(0-t) / Cmax / Tmax / half-life: male, beagle, dog; for AUC(0-t) / Cmax / Tmax / half-life / AUC0-last/dose: plasma
[6] = system: human peripheral blood lymphocytes (HPBL); assay: In vitro chromosome aberration test
[7] = system: liver cells; assay: In vivo alkaline comet assay, liver; design: species or system CD-1 mice; details: males: 125, 250, 500 mg/kg bw; females: 250, 500, 1000 mg/kg bw (oral)
In short: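 Run on the same Crl:CD-1(ICR) mice as the micronucleus study, 5/sex/group. Animals received the salt of the secondary amine hydrolysis product by oral gavage for three consecutive days, with 1% methylcellulose as vehicle control. Liver cells were analysed by alkaline single-cell gel electrophoresis, scoring % tail DNA and counting "clouds" (hedgehogs) against vehicle controls.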

[8] = In vitro metabolism in liver microsomes; format: in vitro ADME, Gottingen pig; details: Pig (10 min), positive ionization
[9] = In vitro metabolism in liver microsomes; format: in vitro ADME, Sprague-Dawley rat; details: Rat (20 min), positive ionization
[10] = system: S. typhimurium strains TA98, TA100, TA1535, TA1537 and E. coli strain WP2 uvrA; assay: Bacterial reverse mutation test; format: cell-based; details: 50-5000 μg/plate, initial and confirmatory plate incorporation, ±S9
In short: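 OECD 471 design, run with and without Aroclor 1254-induced male Sprague-Dawley rat liver S9 (9000 × g fraction). The parent compound was tested by plate incorporation and pre-incubation at 63–1000 µg/plate. The secondary amine hydrolysis product (hydrochloride) was tested by plate incorporation only, in an initial toxicity-mutation phase and a confirmatory phase, at nominal 50–5000 µg/plate. Positive and vehicle controls ran concurrently.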

[11] = In vitro metabolism in liver microsomes; format: in vitro ADME; details: Human (60 min), positive ionization
[12] = In vitro metabolism in liver microsomes; format: in vitro ADME; details: Dog (60 min), positive ionization
[13] = Pharmacokinetics after single iv or oral S2227 in rats; format: in vivo, Sprague-Dawley rats; details: for AUC(0-t) / Cmax / Tmax / half-life: Sprague-Dawley, rat; for AUC(0-t) / Cmax / Tmax / half-life / AUC0-last/dose: plasma
In short: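 IV dosing: 4 male and 4 female Sprague-Dawley rats given a 1 mg/kg bolus in PEG 400, with blood sampled at about 0, 2, 5, 10 and 30 min and 1, 2, 4 and 8 h. Oral dosing: 4/sex/group gavaged at 10, 30 or 100 mg/kg in 1% methylcellulose, with blood sampled at about 0, 15 and 30 min and 1, 2, 4, 8 and 24 h. Plasma was assayed for parent and metabolites.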

[14] = ref Chi, unpublished results, cited from earlier work

CCNC(=O)C1CC(C)CCC1C(C)C (centres unmarked) [FEMA 3455, N-ethyl-p-menthane-3-carboxamide]
% inhibition of CYP2C19 [1]: 74%
NOEL [2]: 8 mg/kg/day

c1csc(CNc2cc[nH]n2)c1 [M179 hydrochloride salt, N-(2-thienylmethyl)-1H-pyrazol-3-amine]
fold higher exposure of M179 in plasma than after an equimolar dose of S2227 ([3]; oral, mice): 158 fold
Mortality ([4]; females, 2000 mg/kg): 3/3
Mortality ([4]; males, 1000 mg/kg/day): 2/3
Mortality ([4]; males, 2000 mg/kg): 3/3

c1csc(CNc2cc[nH]n2)c1 [M179, N-(2-thienylmethyl)-1H-pyrazol-3-amine]
AUC0-last ratio M179/S2227 ([5]; S2227 iv 1.0 mg/kg): 0.007
AUC0-last ratio M179/S2227 ([5]; S2227 oral gavage 10 mg/kg): 0.187
AUC0-last ratio M179/S2227 ([5]; S2227 oral gavage 30 mg/kg): 0.139
AUC0-last ratio M179/S2227 ([5]; S2227 oral gavage 100 mg/kg): 0.243
AUC(0-t) ([5]; iv, 1 mg/kg): 6.63 ± 0.9 ng·h/mL
Cmax ([5]; iv, 1 mg/kg): 5.2 ± 0.9 ng/mL
Tmax ([5]; iv, 1 mg/kg): 0.5 h
half-life ([5]; iv, 1 mg/kg): 1.1 h
AUC(0-t) ([5]; po, 10 mg/kg): 22.2 ± 8.78 ng·h/mL
Cmax ([5]; po, 10 mg/kg): 10.2 ± 4.84 ng/mL
Tmax ([5]; po, 10 mg/kg): 4.67 h
half-life ([5]; po, 10 mg/kg): 4.77 h
AUC(0-t) ([5]; po, 30 mg/kg): 31 ± 15.4 ng·h/mL
Cmax ([5]; po, 30 mg/kg): 6.81 ± 2.15 ng/mL
Tmax ([5]; po, 30 mg/kg): 1 h
half-life ([5]; po, 30 mg/kg): 2.27 h
AUC(0-t) ([5]; po, 100 mg/kg): 171 ± 144 ng·h/mL
Cmax ([5]; po, 100 mg/kg): 129 nM and 23.1 ng/mL
Tmax ([5]; po, 100 mg/kg): 10 h
half-life ([5]; po, 100 mg/kg): 4.69 h
AUC0-last/dose ([5]; dosed S2227 iv 1.0 mg/kg): 6.63 ng·h/mL/mg/kg
AUC0-last/dose ([5]; dosed S2227 oral gavage 10 mg/kg): 2.22 ng·h/mL/mg/kg
AUC0-last/dose ([5]; dosed S2227 oral gavage 30 mg/kg): 1.03 ng·h/mL/mg/kg
AUC0-last/dose ([5]; dosed S2227 oral gavage 100 mg/kg): 1.71 ng·h/mL/mg/kg
Chromosome aberration (in vitro) ([6]; 280-2160 μg/mL 4 h -S9, 100-1840 μg/mL 4 h +S9, 25-280 μg/mL 20 h -S9): Positive (4 h,⿿S9)
induction of structural aberrations ([6]; S9-activated test system): negative
induction of numerical aberrations ([6]; non-activated and S9-activated test systems): negative
induction of structural aberrations ([6]; non-activated test system): positive
DNA damage (in vivo), liver Comet assay [7]: negative (non-DNA damaging); also recorded: Negative
relative EIC peak area (%) compared to S2227 peak area at T = 0 min [8]: 37.29%
relative EIC peak area (%) compared to S2227 peak area at T = 0 min [9]: 6.47%
Reverse mutation (in vitro) [10]: not mutagenic; also recorded: Negative
relative EIC peak area (%) compared to S2227 peak area at T = 0 min [11]: 0.91%
relative EIC peak area (%) compared to S2227 peak area at T = 0 min [12]: 10.26%
AUC(0-t) ([3]; 20 mg/kg): 4370 ng·h/mL
AUC(0-t) ([3]; 30 mg/kg): 27.6 ng·h/mL
Micronucleus formation (in vivo) ([4]; males: 125, 250, 500 mg/kg bw, females: 250, 500, 1000 mg/kg bw (oral)): did not induce micronuclei; also recorded: Negative
AUC0-last ratio M179/S2227 ([13]; S2227 iv 1.0 mg/kg, Rat (F)): 0.042
AUC0-last ratio M179/S2227 ([13]; S2227 iv 1.0 mg/kg, Rat (M)): 0.040
AUC0-last ratio M179/S2227 ([13]; S2227 oral gavage 10 mg/kg, Rat (F)): 48.9
AUC0-last ratio M179/S2227 ([13]; S2227 oral gavage 10 mg/kg, Rat (M)): 155
AUC0-last ratio M179/S2227 ([13]; S2227 oral gavage 30 mg/kg, Rat (F)): 86.2
AUC0-last ratio M179/S2227 ([13]; S2227 oral gavage 30 mg/kg, Rat (M)): 98.6
AUC0-last ratio M179/S2227 ([13]; S2227 oral gavage 100 mg/kg, Rat (F)): 38.1
AUC0-last ratio M179/S2227 ([13]; S2227 oral gavage 100 mg/kg, Rat (M)): 69.9
AUC(0-t) ([13]; female, iv, 1 mg/kg): 12.6 ± 5.02 ng·h/mL
Cmax ([13]; female, iv, 1 mg/kg): 14 ± 4.84 ng/mL
Tmax ([13]; female, iv, 1 mg/kg): 0.13 h
half-life ([13]; female, iv, 1 mg/kg): 0.82 h
AUC(0-t) ([13]; female, po, 10 mg/kg): 384 ± 267 ng·h/mL
Cmax ([13]; female, po, 10 mg/kg): 407 ± 289 ng/mL
Tmax ([13]; female, po, 10 mg/kg): 0.44 h
half-life ([13]; female, po, 10 mg/kg): 1.02 h
AUC(0-t) ([13]; female, po, 30 mg/kg): 2510 ± 1700 ng·h/mL
Cmax ([13]; female, po, 30 mg/kg): 1540 ± 1050 ng/mL
Tmax ([13]; female, po, 30 mg/kg): 0.75 h
half-life ([13]; female, po, 30 mg/kg): 1.06 h
AUC(0-t) ([13]; female, po, 100 mg/kg): 5980 ± 745 ng·h/mL
Cmax ([13]; female, po, 100 mg/kg): 1770 ± 457 ng/mL
Tmax ([13]; female, po, 100 mg/kg): 0.83 h
half-life ([13]; female, po, 100 mg/kg): 1.84 h
AUC(0-t) ([13]; male, iv, 1 mg/kg): 8.78 ± 1.97 ng·h/mL
Cmax ([13]; male, iv, 1 mg/kg): 15.1 ± 3.23 ng/mL
Tmax ([13]; male, iv, 1 mg/kg): 0.11 h
half-life ([13]; male, iv, 1 mg/kg): 0.28 h
AUC(0-t) ([13]; male, po, 10 mg/kg): 254 ± 102 ng·h/mL
Cmax ([13]; male, po, 10 mg/kg): 189 ± 94.5 ng/mL
Tmax ([13]; male, po, 10 mg/kg): 0.5 h
half-life ([13]; male, po, 10 mg/kg): 1.12 h
AUC(0-t) ([13]; male, po, 30 mg/kg): 614 ± 201 ng·h/mL
Cmax ([13]; male, po, 30 mg/kg): 290 ± 115 ng/mL
Tmax ([13]; male, po, 30 mg/kg): 0.75 h
half-life ([13]; male, po, 30 mg/kg): 1.29 h
AUC(0-t) ([13]; male, po, 100 mg/kg): 3500 ± 813 ng·h/mL
Cmax ([13]; male, po, 100 mg/kg): 5.64 µM and 1010 ng/mL
Tmax ([13]; male, po, 100 mg/kg): 1.13 h
half-life ([13]; male, po, 100 mg/kg): 1.83 h
AUC0-last/dose ([13]; dosed S2227 iv 1.0 mg/kg, Rat (F)): 12.6 ng·h/mL/mg/kg
AUC0-last/dose ([13]; dosed S2227 iv 1.0 mg/kg, Rat (M)): 8.78 ng·h/mL/mg/kg
AUC0-last/dose ([13]; dosed S2227 oral gavage 10 mg/kg, Rat (F)): 38.4 ng·h/mL/mg/kg
AUC0-last/dose ([13]; dosed S2227 oral gavage 10 mg/kg, Rat (M)): 25.4 ng·h/mL/mg/kg
AUC0-last/dose ([13]; dosed S2227 oral gavage 30 mg/kg, Rat (F)): 83.7 ng·h/mL/mg/kg
AUC0-last/dose ([13]; dosed S2227 oral gavage 30 mg/kg, Rat (M)): 20.5 ng·h/mL/mg/kg
AUC0-last/dose ([13]; dosed S2227 oral gavage 100 mg/kg, Rat (F)): 59.8 ng·h/mL/mg/kg
AUC0-last/dose ([13]; dosed S2227 oral gavage 100 mg/kg, Rat (M)): 35.0 ng·h/mL/mg/kg

CCN(Cc1cccs1)C(=O)COc1ccc(C)cc1 [S5031, 2-(4-methylphenoxy)-N-ethyl-N-(2-thienylmethyl) acetamide]
AUC0-8h ratio (acid/amine) ([14]; jugular vein (JV)): 23.0
AUC0-8h ratio (amide/acid) ([14]; jugular vein (JV)): 0.013
AUC0-8h ratio (acid/amine) ([14]; portal vein (PV)): 13.3
AUC0-8h ratio (amide/acid) ([14]; portal vein (PV)): 0.52
